Series [1] is described as follows: Cytotoxicity against human CEM-SS cells by MTT assay. The series is classed as cell-based. In general terms: Tetrazolium dyes change colour on reduction, which living cells bring about.
Series [2] relates to Human immunodeficiency virus 1. Put plainly: Antiviral activity against HIV1 3B in human MT4 cells by MTT assay. As to conditions: for pEC50: Human immunodeficiency virus 1, 3B.
Series [3] deals with Human immunodeficiency virus 1. Put plainly: Antiviral activity against HIV1 with RT Y181C mutation. The format is functional, organism-based. The method, boiled down: (§1)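 Cytoprotection assay in CEM-SS cells infected with HIV-1 strains engineered to carry the NNRTI-resistance RT mutation (K103N or Y181C). Activity is expressed as the EC50 for protection of the cells from virus-induced cytopathic effect.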

In series [4] the test system is Human immunodeficiency virus 2. Put plainly: Antiviral activity against HIV2 ROD in human MT4 cells by MTT assay.
Series [5] relates to Human immunodeficiency virus 1. Put plainly: Antiviral activity against HIV1 with RT K103N mutation. The format is functional, organism-based. The method, boiled down:
as §1

A short description of series [6]: Cytotoxicity against human MT4 cells by MTT assay. The series is classed as cell-based.
Series [7] can be described thus: Metabolic stability in rat plasma. The format is ADME, cell-free. The method, boiled down: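 Compounds were incubated in reconstituted rat plasma (two lots, checked with a control compound), with 1,1-diphenylethylene as internal standard. Aliquot supernatants were analysed by HPLC with UV detection. Half-lives came from regression fits of concentration versus time and were averaged over at least two replicates.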

Series [8] deals with Human immunodeficiency virus 1. Put plainly: Antiviral activity against HIV1 RF in human CEM-SS cells by XTT assay. The format is functional, organism-based. Particulars: for pEC50: Human immunodeficiency virus 1, RF.
Series [9] has as its target Human immunodeficiency virus type 1 reverse transcriptase (Human immunodeficiency virus 1, UniProt Q72547). Put plainly: Inhibition of HIV1 reverse transcriptase.

pEC50, pIC50: −log10 of the molar value. Calls of active or inactive are those of the source. No cut-off for these calls is given here.

By CC50 is commonly meant the concentration giving 50% cytotoxicity. Read a low CC50 as harm at low concentration. The term pEC50 denotes the negative decadic logarithm of the EC50, by convention in mol/L. A higher pEC50 goes with a small EC50. The half-life is the time in which the quantity being followed falls by half. One may read the pIC50 as the IC50 on a negative log10 scale, so that one unit is a factor of ten. Lower therefore signals a large IC50. Consider `COC(=O)c1cc(/C(=C\CCc2nnc(C)o2)c2cccc(C#N)c2)cc(C)c1OC`, for which the CC50 turned out to be 4.5 µM in [1] and 8.1 µM in series [6]. For the same molecule, the result in series [2], in [4] and in [8] was inactive. Besides, the negative-log EC50 (pEC50) was less than 4.00 in [3] and less than 4.30 in series [5]. This molecule displayed a half-life in series [7] of 1.89 h. This molecule showed a negative-log IC50 (pIC50) in series [9] of 4.54.

As to `COc1c(C)cc(/C(=C\CCc2nnc(C)o2)c2cc(C)c3onc(OC)c3c2)cc1C(=O)SC`, the CC50 in series [1] was found to be 2.1 µM; in series [6], 4.4 µM. Also, the pEC50 in series [2] was 6.09; in series [3], less than 4.00; in [5] it was less than 4.30; in series [8] it was 6.28. Also, the outcome in series [4] was inactive. In addition, the half-life in series [7] was found to be 18.2 h. Further, in series [9], the pIC50 was 6.05.

For the molecule `COc1c(C)cc(/C(=C/CCCc2nnc(C)o2)c2ccc(C#N)cc2)cc1C(=O)SC`, the cytotoxic concentration (CC50) turned out to be 4.8 µM in series [1] and 7.6 µM in series [6]. For the same molecule, the result in series [2], in series [4] and in [8] was inactive. In addition, the results for the pEC50 in series [3] and in series [5] were less than 4.00 and less than 4.30, respectively. Besides, the half-life in [7] amounted to 0.692 h. In [9], this molecule gave a pIC50 of 6.35.

In the case of `COc1c(C)cc(C(=CCCCc2nnc(C)o2)c2cc(C)c(OC)c(C(=O)SC)c2)cc1C(=O)SC`, the figures for the CC50 in [1] and in [6] were 5.3 µM and 4.4 µM, respectively. Moreover, the negative-log EC50 (pEC50) in series [2] is 5.89; in series [3], less than 4.00; in [5] it was less than 4.30; in [8], 5.66. The result in series [4] was inactive. This molecule displayed a half-life in series [7] of 1.27 h. In [9], this molecule showed a pIC50 of 5.17.

With `COc1c(C)cc(/C(=C\CCCc2nnc(C)o2)c2cc(C)c3onc(OC)c3c2)cc1C(=O)SC`, the CC50 in series [1] amounted to 5.7 µM; in series [6], 7 µM. Further, the pEC50 in series [2] was 6.85; in series [3], less than 4.00; in series [5] it was 6.40; in series [8] it was 7.30. The result in [4] was inactive. Moreover, in series [7], the half-life is 14.4 h. Also, the negative logarithm of the IC50 (pIC50) in [9] was 6.33.

For `COc1c(C)cc(/C(=C/CCc2nnc(C)o2)c2ccc3oc(=O)n(C)c3c2)cc1C(=O)SC`, the values for the half-maximal cytotoxic concentration (CC50) in series [1] and in series [6] were 5.9 µM and 12 µM, respectively. Also, the pEC50 in [2] was 6.16; in [3], less than 4.00; in series [4] (Human immunodeficiency virus 2, ROD), 5.33; in series [5], 6.00; in series [8] it was 6.22. The molecule also registered a half-life in series [7] of 12.3 h. The pIC50 in [9] was 5.59.

As to `COc1c(C)cc(/C(=C\CCCc2nnc(C)o2)c2cccc(C#N)c2)cc1C(=O)SC`, the CC50 in series [1] stood at 12 µM; in series [6], 36 µM. In addition, the pEC50 in series [2] is 6.08; in series [3] it was less than 4.00; in series [5] it was 5.92; in series [8], 6.30. For the same molecule, the result in [4] was inactive. In addition, the half-life in [7] was 3.68 h. Further, the negative-log IC50 (pIC50) in series [9] was 6.28.

Turning to `COC(=O)c1cc(/C(=C\CCc2nnc(C)o2)c2cc(C)c3onc(OC)c3c2)cc(C)c1OC`, the CC50 amounted to 2.8 µM in [1] and 6.4 µM in series [6]. The pEC50 was 6.38 in series [2], less than 4.00 in series [3], 6.10 in series [5] and 6.44 in [8]. The result in [4] was inactive. The half-life in [7] was determined as 5.52 h. Besides, in [9], the negative-log IC50 (pIC50) is 6.41.

`COC(=O)c1cc(/C(=C\CCc2nnc(C)o2)c2cc(C)c3on(C)c(=O)c3c2)cc(C)c1OC`: the CC50 in [1] is 7.7 µM; in [6], 41 µM. The pEC50 was 5.57 in series [2], less than 4.00 in series [3], less than 4.30 in series [5] and 5.52 in [8]. Also, the outcome in [4] was inactive. The half-life in series [7] came to 3.66 h. In [9], this molecule gave a negative logarithm of the IC50 (pIC50) of 5.13.

As for `COc1c(C)cc(/C(=C\CCCc2nnc(C)o2)c2ccc(C#N)cc2)cc1C(=O)SC`, the half-maximal cytotoxic concentration (CC50) in [1] amounted to 8.9 µM; in series [6], 36 µM. For the same molecule, the negative logarithm of the EC50 (pEC50) in series [2] was 6.44; in [3], less than 4.00; in series [5], 5.64; in [8] it was 6.22. The result in [4] was inactive. Also, the half-life in series [7] is 0.75 h. For the same molecule, the pIC50 in series [9] was 5.49.
